In publication PMC10523135 (RSC Advances, 2023) one finds IC50 data, which are given here for two compounds.

Common to all, as to type: cell-based
In assay [1] the test system is MCF-7 (human breast cancer cell line). Put plainly: CCK-8 antiproliferative assay, MCF-7. The conditions noted are these: MCF7, 48 h, read-out: IC50 (μM) ± SD MCF-7.
Assay [2] has as its system HeLa (human cervical cancer cell line). Nature of the assay: CCK-8 antiproliferative assay, HeLa. Conditions: 48 h, read-out: IC50 (μM) ± SD Hela. The method, boiled down: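 HeLa cells were grown in RPMI 1640 with 10% FBS and 1% penicillin/streptomycin at 37 °C, 5% CO2. They were seeded at 5 × 10^4 cells per well and left 24 h. Test compound was diluted from […] DMSO stock into medium, with final DMSO below 0.1%, and exposure lasted 48 h. CCK-8 was then added for 2 h at 37 °C and absorbance read at 450 nm. IC50 came from viability data; experiments were done three times.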

Assay [3] deals with A549 (human lung cancer cell line). Nature of the assay: CCK-8 antiproliferative assay, A549. The conditions noted are these: A549, 48 h, read-out: IC50 (μM) ± SD A549.

Broadly, the IC50 is the point on the concentration scale where inhibition reaches its midpoint.

For `CNC(=O)c1c(C)oc2cc(Oc3ncnc4cc(OC)c(OC)cc34)ccc12` [Fruquintinib], the IC50 in assay [1] was more than 20 µM; in assay [2], 8.35 ± 0.47 µM.
For the compound `O=C(CCCCCCC(=O)Nc1ccccc1)NO` [SAHA], the IC50 is 3.54 ± 0.25 µM in assay [3] and 1.03 ± 0.33 µM in assay [2].
